Casp6 inh – human caspase-6 inhibitors, primary screen, biochemical, VEID-R110 fluorescence, single point, set 2 | purified caspase-6, Z-VEID-R110 cleavage fluorescence | inhibition, % at 12.5 µM | actives 0.53% (n = 350,000);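 active = mean inhibition across replicates at least about 35%, with every replicate also reaching that limit, limit read from the data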;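 note: 0% = median of neutral control wells and 100% = no fluorescence left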
Target sequence (P55212 24-179 limits assumed): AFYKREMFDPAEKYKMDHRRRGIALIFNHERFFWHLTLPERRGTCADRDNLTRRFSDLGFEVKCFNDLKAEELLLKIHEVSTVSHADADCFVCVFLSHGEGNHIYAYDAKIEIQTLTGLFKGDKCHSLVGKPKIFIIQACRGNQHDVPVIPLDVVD
Target sequence (P55212 194-293 limits assumed): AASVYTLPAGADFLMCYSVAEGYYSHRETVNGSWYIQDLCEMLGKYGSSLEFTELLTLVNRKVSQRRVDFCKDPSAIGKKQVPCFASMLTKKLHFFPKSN
DNMT1 block – human DNMT1 methyltransferase inhibitors, primary screen, biochemical, molecular beacon, fluorescence, HinP1I cleavage, uHTS; inhibition (reported as % activation of signal), % at 10 µM; DNA (cytosine-5)-methyltransferase 1 (Homo sapiens), P26358; actives 0.83% (n = 360,000); AID 588458, 2011; in the data active = inhibition above about 50%
STEP inh – STEP phosphatase inhibitors, primary screen, biochemical, fluorescence intensity, uHTS; recombinant STEP, OMFP fluorogenic substrate; actives 0.25% (n = 360,000); Tyrosine-protein phosphatase non-receptor type 5 (Homo sapiens), P54829; AID 588621, 2011; inhibition, % at 20 µM;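 active = inhibition at 20 µM, scaled per plate between control wells, above about 37%, limit read from the data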;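 note: 0% = DMSO with enzyme and substrate and 100% = substrate only without enzyme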
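Material: STEP (striatal-enriched tyrosine phosphatase) enzyme, cell-free | Medium: 50 mM Bis-Tris pH 6.0 with 2.5 mM DTT and 0.005% Tween 20 | Read-out: Percent inhibition scaled to no-enzyme and uninhibited-enzyme controls, plate-pattern corrected | Signal: Fluorescence read at 480 nm ex / 540 nm em | Times: 20 min reaction, room temperature, in the dark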
Scp-1 inhibitor – Scp-1 phosphatase inhibitors, primary screen, biochemical, colorimetric, uHTS; Recombinant Scp1, phosphopeptide, malachite green phosphate absorbance; AID 493091, 2011; Carboxy-terminal domain RNA polymerase II polypeptide A small phosphatase 1 (Homo …; actives 0.88% (n = 340,000); inhibition, % at 20 µM;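 active = inhibition above about 50% at 20 µM, limit read from the data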;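 note: plate controls were DMSO wells with enzyme for no effect and wells lacking enzyme for full effect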
Target sequence (Q9GZU7 76-261 limits assumed): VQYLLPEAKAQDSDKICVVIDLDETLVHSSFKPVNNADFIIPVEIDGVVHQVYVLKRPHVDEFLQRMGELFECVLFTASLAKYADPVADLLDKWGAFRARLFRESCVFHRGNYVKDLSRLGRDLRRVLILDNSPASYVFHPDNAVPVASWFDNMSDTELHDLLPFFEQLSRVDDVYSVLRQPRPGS
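System: truncated SCP-1 phosphatase (76-261aa); medium: Tris acetate buffer pH 5.5 with MgCl2 and Tween-20; incubation: 45 min room-temperature reaction, 5 min colour, 30 min stabiliser; compound: single 20 µM dose, 1% DMSO; reagent: Phosphorylated 17-residue peptide substrate; read-out: % inhibition at 20 µM; technique: colorimetric free-phosphate detection, absorbance 630 nm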
LMPTP block – LMPTP phosphatase inhibitors, primary screen, biochemical, fluorescence intensity, uHTS; Low molecular weight phosphotyrosine protein phosphatase (Homo sapiens), P24666; recombinant LMPTP-A, OMFP fluorogenic substrate; inhibition, % at 20 µM; actives 0.22% (n = 360,000);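 active = compounds that cut the enzyme signal by at least half of the control window in the single-dose screen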;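 note: plate controls were DMSO wells with enzyme plus substrate for no effect and substrate without enzyme for full effect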
Target sequence (P24666 whole entry, looked up): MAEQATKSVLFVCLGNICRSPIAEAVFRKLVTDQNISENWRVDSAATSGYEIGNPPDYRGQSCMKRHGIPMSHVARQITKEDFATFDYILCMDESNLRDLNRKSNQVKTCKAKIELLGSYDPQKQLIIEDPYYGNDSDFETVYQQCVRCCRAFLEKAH
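Material: LMPTP-A; amount: 0.625 nM enzyme; doses: single 20 µM dose; times: reaction 50 min, room temperature, dark; technique: fluorescence intensity of OMFP turnover product; benchmarks: no-enzyme and uninhibited controls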
SUMO1-SIM PPI – modulators of SUMO1 protein-protein interactions, primary screen, biochemical, uHTS | Small ubiquitin-related modifier 1 (Homo sapiens), P63165 | SUMO1 binding to a labelled peptide, TR-FRET, 1 h | inhibition, % at 20 µM | actives 0.33% (n = 360,000) | AID 602429, 2012; in the data active = inhibition above about 37%
An asterisk follows results filed as active; x = no result given; ! = repeats disagree. Hits are enriched below; roughly 1.7% of the tested compounds scored in any of these assays.

SMILES	Casp6 inh	DNMT1 block	STEP inh	Scp-1 inhibitor	LMPTP block	SUMO1-SIM PPI
Cc1cc(N2CCN(c3nc(-c4ccc([N+](=O)[O-])cc4)cs3)CC2)c2ccccc2n1	-1	-14	4	4	95*	-7
O=C(C[C@H]1C[C@H]2c3cc(NC(=O)Nc4ccccc4)ccc3O[C@H]2[C@@H](CO)O1)NCc1cccc(F)c1	-2	x	x	x	x	x
O=C(CN1C(=O)CCS(=O)(=O)c2ccccc21)Nc1ccccc1F	1	3	0	-5	-1	2
CCCCCCOC(=O)c1ccc(N)cc1	-1	0	6	1	1	4
COc1ccc(C2NC(c3ccc(OC)cc3OC)C(C)C(=O)C2C)c(OC)c1 (stereo unspecified)	55*	-3	-2	-6	1	3
O=C(O)c1cccc(NC2=C(n3nnc4ccccc43)C(=O)c3ccccc3C2=O)c1	82*	-8	-1	-5	1	-29
Cc1cccc(NC(=O)CNC(=O)CSc2ncccn2)c1C	-2	3	-4	-5	0	23
CCCCn1c(NC(=O)c2ccc(Br)o2)c(S(=O)(=O)c2ccccc2)c2nc3ccccc3nc21	x	33	-2	-13	2	47*
COc1cc(NC(=O)c2ccc(CNc3c(N4CCOCC4)c(=O)c3=O)cc2)cc(OC)c1	2	-5	2	-16	0	43*
COc1ccc(Nc2nc(N)nc(CSC(=S)N3CCN(C)CC3)n2)cc1	-2	1	1	-6	-1	50*
CCOC(=O)Cc1cc(=O)n(-c2nc3ccccc3s2)[nH]1	x	7	2	-5	0	38*
C/C(N)=C(/C#N)C(=O)CSc1nc2ccccc2c(=O)n1Cc1ccc(F)cc1	6	34	24	73*	17	0
CCc1cc(C(=O)N2CCCC(C(=O)c3ccc(OC)c(F)c3)C2)n(C)n1 (stereo unspecified)	4	-1	2	-1	-1	3
S=c1[nH]nc(-c2cccnc2)n1/N=C/C=C/c1ccco1	39*	44	2	5	-1	21
COc1cc(/C=N/Nc2ccc(C(=O)O)cc2)cc(OC)c1OC	9	1	-2	-9	1	-4
Fc1ccc(-n2nnc(-c3ccccc3Cl)n2)cc1	-1	-6	-3	-8	-2	2
Cn1nc2c(c1C(=O)N1CCCC(C(=O)c3cc(F)ccc3F)C1)CCCC2 (stereo unspecified)	-3	5	-2	-2	-2	2
C(=C\c1nc(N2CCCCCC2)c2ccccc2n1)/c1ccccc1	x	-6	3	2	56*	-1
O=C(NCc1ccco1)c1ccc(S(=O)(=O)N2CCOCC2)cc1	x	76*	12	33	5	7
COc1ccc(-c2cc(=O)oc3c(C)c(OCC(=O)Nc4cccnc4)ccc23)cc1	1	15	27	25	20	41*
Cc1cc(C)cc(NC(=O)N2CCC(NC(=O)c3ccccc3C)CC2)c1	x	0	0	-5	-1	0
Nc1nc(SCC(=O)c2cc3ccccc3o2)n[nH]1	3	-4	-5	-3	1	40*
Cc1ccc(NC(=O)Nc2cnccn2)c(C)c1	-2	3	2	2	-1	-1
COCCCOc1ccnc(CS(=O)c2nc3ccccc3[nH]2)c1C (stereo unspecified)	6	-4	74*	14	1	1
Cc1ccc(-c2csc3ncnc(N4CCN(S(=O)(=O)c5cccs5)CC4)c23)cc1	x	-3	0	9	3	0
SMILES	Casp6 inh	DNMT1 block	STEP inh	Scp-1 inhibitor	LMPTP block	SUMO1-SIM PPI
Cc1cnc(C=NNC(N)=S)c2cccc(N)c12	66*	114*	97*	84*	86*	107*
Cc1ccc(CNS(=O)(=O)c2cc3c4c(c2)CCN4C(=O)CC3)cc1	8	1	2	-4	0	6
O=C(O)CN1C(=O)/C(=C/c2ccc(N3CCCCC3)o2)SC1=S	12	18	32	45	0	-12
O=C1O[C@@H](c2ccccc2)[C@@H](c2ccccc2)N2[C@@H](c3ccccc3OCCO)[C@]3(C(=O)Nc4ccccc43)[C@@H](C(=O)O)[C@H]12	36*	x	x	x	x	x
O=C(Nc1cccc(C(F)(F)F)c1)c1ccc2nc(-c3ccco3)c(-c3ccco3)nc2c1	x	85*	2	84*	22	33
COc1ccc(C2(CNC(=O)c3ccc(Br)o3)CCOCC2)cc1	x	1	0	6	0	-3
O=C(O)c1cc(-c2ccco2)nc2ccc(Br)cc12	x	106*!	66*!	80*!	26	57*!
CCS(=O)(=O)Nc1ccc2c(c1)C(=O)N(C)[C@H]1CC[C@@H](CC(=O)NCCCN3CCOCC3)O[C@H]1CO2	-5	x	x	x	x	x
Cc1oc2c(c1C(=O)c1ccccc1)C(=O)C(=O)c1ccccc1-2	x	93*	14	-5	6	37*
Cc1cc(N2CCCC2)nc(-c2ccccc2O)n1	x	0	6	-13	1	69*
C[C@H]1CN([C@@H](C)CO)S(=O)(=O)c2ccc(-c3cccnc3)cc2O[C@H]1CN(C)C(=O)NC1CCCC1	2	x	x	x	x	x
COc1ccc(C(C)=O)cc1COc1nc(C)nc2ccccc12	-1	0	-2	-7	-2	1
C#CCOCCOCCOCCNc1nc(N2CCN(C(=O)CCCCCCCCCCNC(=O)[C@H](CCCCN)n3cc(C[C@@H](C)CC)nn3)CC2)nc(N2CCN(C(=O)CCCCCCCCCCNC(=O)[C@H](CCCN=C(N)N)n3cc(C[C@@H](C)CC)nn3)CC2)n1	x	-227	29	58*	14	72*
O=C(CSc1nnc(NC(=O)c2ccccc2C(=O)O)s1)Nc1ccccc1Cl	3	1	-2	3	0	3
O=C(NCCN1CCC(n2c(=O)[nH]c3ccccc32)CC1)c1cccc2c1-c1ccccc1C2=O	-20	x	x	x	13	55*
